Source: PubChem
The list is not random: actives were taken first. Their share in the collection is about 1.9%.
Rce1 inh: inhibitors of yeast Ras-converting enzyme; yeast membranes, quenched prenylated peptide cleavage fluorescence; calls only; hit rate 0.27% among 290,000;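 active = fall in fluorescence gain of 50% or more versus controls, with final raw signal at or below 3038400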;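 also: plate controls were neutral control wells for no effect and wells lacking membranes for full effect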
Target sequence (Q03530 whole entry, looked up): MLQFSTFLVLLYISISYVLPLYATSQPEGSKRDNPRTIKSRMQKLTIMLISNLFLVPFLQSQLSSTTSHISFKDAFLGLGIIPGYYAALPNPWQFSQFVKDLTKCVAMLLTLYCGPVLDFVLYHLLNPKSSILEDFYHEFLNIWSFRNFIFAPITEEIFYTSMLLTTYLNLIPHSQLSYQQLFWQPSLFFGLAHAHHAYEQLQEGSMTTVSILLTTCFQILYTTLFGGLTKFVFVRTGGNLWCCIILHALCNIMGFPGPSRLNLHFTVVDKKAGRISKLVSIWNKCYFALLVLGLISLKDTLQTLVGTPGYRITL
CR mimetic SO: caloric restriction mimetics inhibiting age-related superoxide in yeast; AID 2690; superoxide response (% of plate mean), % at 10 µM; S. cerevisiae aged cells, superoxide DHE fluorescence; stronger effect = lower value; hit rate 0.18% among 330,000;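 active = superoxide response under a set limit, about three screen SD below normal, cut at about 65% in these data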;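 also: yeast aged for seven days with compound at 30 °C before DHE staining; 100% = average MFI of all compound-treated wells on the plate with controls excluded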
UCH37 inh: inhibitors of human deubiquitinating enzyme UCH37 | purified proteasome/UCH37, Ub-AMC cleavage fluorescence | inhibition, % (concentration not given with the values) | hit rate 0.33% among 330,000 | AID 588478;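 active = mean inhibition over replicate wells above about 20%, limit read from the data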;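 also: 0% = compound-free wells with enzyme and 100% = wells lacking proteasome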
Target sequence (Q9Y5K5 whole entry, looked up): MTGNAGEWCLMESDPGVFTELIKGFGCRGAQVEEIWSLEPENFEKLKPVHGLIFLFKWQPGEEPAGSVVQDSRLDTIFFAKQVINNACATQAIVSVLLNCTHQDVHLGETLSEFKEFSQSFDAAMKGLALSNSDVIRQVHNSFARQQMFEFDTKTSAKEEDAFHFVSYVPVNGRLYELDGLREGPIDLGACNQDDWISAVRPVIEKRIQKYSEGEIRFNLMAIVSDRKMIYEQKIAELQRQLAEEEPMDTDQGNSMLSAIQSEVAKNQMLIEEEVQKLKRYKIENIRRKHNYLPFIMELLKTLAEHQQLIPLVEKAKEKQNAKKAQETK
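Signal – fluorescence, ex 355 nm, em 460 nm · System – Proteasome-bound UCH37 · Input – 0.15 nM proteasome as dispensed · Timing – 30 min preincubation with enzyme, 25 min cleavage at room temperature · Read-out basis – percent inhibition of cleavage signal versus uninhibited and no-proteasome wells · Medium – Tris-HCl pH 7.4 with ATP-MgCl2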
NR1D1 modulator: modulators of human Rev-erb alpha DNA binding | Rev-erbα–FITC-DNA binding, fluorescence polarization, 90 min | hit rate 0.79% among 370,000 | AID 1259318 | activity, % at 10 µM;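 active = activity above about 14%, limit read from the data; passing the limit was not always enough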;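 also: 0% = DMSO wells with 35 nM protein and 100% = DMSO wells with 750 nM protein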
beta cell repl: induces beta-cell replication in MIN6 cells | MIN6 cells proliferation, ATPlite luminescence, 48 h; cells starved in 0.2% serum; 100% = growth in 10% serum | hit rate 0.29% among 330,000 | AID 2380 | proliferation, % at 10 µM;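 active = compounds whose signal lies at least 3.5 SD above the mean of all wells on their plate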;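 also: 0% = DMSO-treated cells in low-serum medium and 100% = 10% serum control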
PG9 Ab binder: binds the HIV-1 gp120 antibody PG9 | hit rate 0.43% among 360,000 | TR-FRET gp120-PG9 antibody binding | AID 624416 | inhibition, % at 6.7 µM; in the data active = inhibition above about 8.5%
NR1D1 mod conf: Rev-erb alpha (human) modulation, hit confirmation; shares compounds with NR1D1 modulator; Rev-erb alpha FITC-DNA binding, fluorescence polarization, 90 min; activation, % at 25 µM; hit rate 61% among 3,000; AID 1259319;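 active = activation at or above a set limit, or at least 3 SD above the negative control mean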;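 also: 0% = 35 nM protein with DMSO and 100% = 750 nM protein high control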
RORg counter: RORgamma DNA-binding activity, dose-response counter-screen. IC50, µM. AID 1259320. shares compounds with NR1D1 modulator. hit rate 8% among 910. purified RORgamma protein-FITC-DNA binding, fluorescence polarization;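 active = Compounds whose fitted half-maximal concentration for disrupting protein-DNA binding is below 10 micromolar; the record names Rev-erb in its text, so the target is in doubt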
* marks the source's active call; other numbers are inactive results; i = inactive; x = no result shown.

SMILES	Rce1 inh	CR mimetic SO	UCH37 inh	NR1D1 modulator	beta cell repl	PG9 Ab binder	NR1D1 mod conf	others
CCOC(=O)c1c(-c2ccc(C)cc2)csc1NC(=S)NC(=O)c1ccccc1	i	104.9	6.1	1.1	-5.5	-3.7	x
CSc1nnc(-c2ccc([N+](=O)[O-])cc2)o1	i	93.7	5.6	-2.1	-2.7	-3.6	x
Cc1ccccc1N1C(=O)c2cccc3c(N(C)CCO)ccc(c23)C1=O	i	95.9	-31.6	40.5*	-0.9	-1.5	38.0*
Cc1cc(N=Cc2c(O)n(-c3ccc(C)c(C)c3)c(=O)c3ccccc23)no1	x	x	x	2.1	x	0.8	x
O=C(CCNC(=O)c1ccccc1)OCC(=O)c1cccc(Cl)c1	i	95.0	0.7	-1.2	-2.8	-0.1	x
Clc1ccc(-c2nc3ccc(Br)cn3c2Cc2ccccc2)cc1	x	x	x	23.3*	x	7.2	19.7*
CC(=NNc1nc2ccccc2[nH]1)c1ccc([N+](=O)[O-])cc1	x	x	4.3	x	x	x	x
Cc1ccc(-c2cc(C(F)F)nc3sc4c(=O)[nH]cnc4c23)cc1	x	90.8	-191.0	107.4*	-7.7	3.0	113.2*	RORg counter=>40
CCOc1ccc(NC(=O)c2sc3nc(N4CCOCC4)c4c(c3c2N)CC(C)(C)OC4)cc1	i	92.4	-174.5	33.4*	-2.5	0.1	13.9
NC(=O)C(=NOC(=O)c1ccco1)c1nc(-c2ccc(Br)cc2)cs1	x	x	-0.4	x	x	x	x
O=C(Nc1ccccn1)c1c(O)c2cccc3c2n(c1=O)CCC3	i	101.7	-6.3	32.4*	1.4	0.7	7.0
Fc1ccc(-c2nc3ccc(Br)cn3c2Cc2cccc(Cl)c2)cc1	x	x	x	28.0*	x	5.1	14.0*
Cc1cc(C)c2nc(SCC(=O)NCC3CCCO3)c(C#N)cc2c1 (stereo not given)	i	107.1	-22.7	60.0*	4.1	-1.4	41.8*	RORg counter=>40
O=C(CSc1nnc(-c2ccc3c(c2)OCO3)n1-c1ccccc1)c1ccc(Cl)cc1	i	90.0	4.3	3.6	0.0	-2.0	x
COc1nc(-c2ccccc2)ccc1-c1noc(-c2cccnc2)n1	i	90.3	-58.9	34.5*	-0.7	-2.0	5.4
CCc1noc2c1C(=NO)CC(c1ccccc1)C2 (stereo not given)	x	x	4.3	x	x	x	x
CCCN1C(=O)/C(=C\C=C2\N(CC)c3ccccc3C2(C)C)SC1=S	i	x	9.9	61.7*	x	-0.1	2.2
COc1nc(-c2ccc(C)cc2)ccc1-c1noc(-c2cccnc2)n1	i	94.9	-59.9	21.9*	-0.3	-0.3	8.5
CC(C)OCCCNc1nc2c(-c3ccccc3)nnn2c2ccccc12	i	97.0	-275.1	x	-1.6	x	x
Cc1ccc(C=Nn2c(-c3ccccc3)n[nH]c2=S)s1	x	x	1.2	x	x	x	x
CCCCc1c(C)c(C#N)c2nc3ccccc3n2c1Cl	i	x	x	x	x	x	x
Cc1ccc(-n2nnc(-c3cc4ccccc4nc3Cl)n2)cc1	i	98.4	4.1	35.3*	-2.0	0.1	29.7*
Cc1cccc(NC(=O)CSCC(=O)Nc2ccc(S(=O)(=O)N3CCCC3)cc2)c1	i	109.4	1.8	4.0	0.2	2.0	x
Cc1ccc(S(=O)(=O)N(C)c2ccc(OCC(=O)Nc3nc4ccccc4s3)cc2)cc1	i	101.0	1.0	-8.1	-2.7	-2.8	x
O=C(NC1CCCC1)C(c1ccco1)N(C(=O)c1ccco1)c1ccccc1 (stereo not given)	i	104.2	2.0	2.3	-3.0	1.6	x
SMILES	Rce1 inh	CR mimetic SO	UCH37 inh	NR1D1 modulator	beta cell repl	PG9 Ab binder	NR1D1 mod conf	others
Cc1ccc2[nH]c(=O)c(CN(C)C(=O)c3cccs3)cc2c1	i	96.8	-9.5	4.6	0.9	-2.0	x
COc1ccc2nc(SCC(=O)Nc3ccc4sc(C)nc4c3)c(C#N)cc2c1	i	91.9	-2.7	91.6*	1.9	6.0	123.2*	RORg counter=>40
Cc1ccc(-n2c(SCC(=O)Nc3cccc(C)c3)nc3c(oc4ccccc43)c2=O)cc1	i	90.0	2.7	78.8*	0.0	-1.2	125.0*	RORg counter=>40
C=CCNC(=S)NCCO	i	80.9	4.9	5.3	-0.7	-0.7	x
CC(=O)c1sc(NC(=O)COc2ccc(Cl)cc2Cl)nc1C	i	105.9	2.2	31.0*	4.7	0.4	1.2
CC(NS(=O)(=O)c1cccc(Cl)c1)C(=O)Nc1ccc(-c2nc3ccccc3s2)cc1 (stereo not given)	i	94.7	-13.0	29.8*	-3.4	0.5	10.0
O=C(COc1nc2ccccc2nc1N1CCOCC1)N1CCc2ccccc21	i	x	-11.1	96.5*	x	-2.3	61.6*	RORg counter=4.34*
Cc1cc(C)c(C#N)c(SCc2ccc(F)cc2)n1	i	99.9	4.2	3.5	0.8	0.0	x
CCOC(=O)c1c(N=Cc2ccccc2O)sc2c1CCC2	x	x	6.7	x	x	x	x
N#Cc1ccc(N2Cc3ccccc3C2=NC(=O)Nc2ccc(Cl)cc2)cc1	x	x	-40.0	x	x	x	x
COC(=O)c1ccccc1NC(=O)c1cc2ncc(Br)cn2n1	x	97.4	-29.9	23.1*	-2.2	0.4	2.1
CCCc1cc(=O)oc2cc(C)cc(OC(C)C(=O)NCc3cccnc3)c12 (stereo not given)	i	90.5	-147.0	1.6	-2.6	-1.7	x
CCOc1ccc2cc(C#N)c(SCC(=O)N3CCC(C)CC3)nc2c1	i	i	-81.3	69.8*	-1.9	-1.2	34.0*
Cc1ccc(-c2nnn3c2nc(NCCc2ccc(S(N)(=O)=O)cc2)c2ccccc23)cc1	i	98.2	x	48.3*	0.0	4.0	29.8*
COc1ccc(/C=C2/SC(=O)N(CC(=O)Nc3cc(C)on3)C2=O)cc1OC	i	101.6	x	49.5*	0.0	-4.5	26.6*
O=C(C1=NN[C@@H]2C(=O)N(Cc3ccccc3)C(=O)[C@H]12)c1ccc([N+](=O)[O-])cc1	i	108.8	6.2	15.9*	-0.5	-0.2	4.2
O=c1c(C=NNc2ccccc2)c(Sc2nnnn2-c2ccccc2)nc2ccccn12	x	x	-0.9	x	x	x	x
COC(=O)c1ccc(NC(=O)c2cn(-c3ccccc3)nc2-c2ccncc2)cc1	i	85.1	1.3	289.1*	-1.9	8.4	253.5*	RORg counter=>40
CCOc1ccc(-c2nc(S(=O)(=O)c3ccccc3)c(NC)o2)cc1	i	103.7	-42.3	46.7*	1.2	-1.6	12.1
CC(=O)c1c(O)cc(O)cc1CC(=O)O	i	102.5	-2.0	-4.3	-3.5	-2.9	x
